Test system: HEK-293T
Experiment: Multiplex assay against HEK293T
Type: toxicity, cell-based
Settings: human
In short: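 Imaging took place on a CQ1 microscope at 37°C and 5% CO2 once compound had been added to live cells stained at seeding with Hoechst33342, BioTracker Green Microtubule Cytoskeleton Dye, MitoTracker Red and Annexin V Alexa Fluor 680. CellPathfinder machine-learning gating classed cells as Hoechst high-intensity objects or normal cells, classed normal cells as having healthy, pyknosed or fragmented nuclei, and classed pyknosed cells as mitotic or apoptotic. Tubulin, mitochondrial-mass and membrane-permeability phenotypes are per cents of the healthy-nucleus cells.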

[1] = 12 h, 1 µM, compound concentration 1 uM, replicate 1
[2] = 12 h, 1 µM, compound concentration 1 uM, replicate 2
[3] = 12 h, 10 µM, compound concentration 10 uM, replicate 1
[4] = 12 h, 10 µM, compound concentration 10 uM, replicate 2
[5] = 24 h, 1 µM, compound concentration 1 uM, replicate 1
[6] = 24 h, 1 µM, compound concentration 1 uM, replicate 2
[7] = 24 h, 10 µM, compound concentration 10 uM, replicate 1
[8] = 24 h, 10 µM, compound concentration 10 uM, replicate 2
[9] = 48 h, 1 µM, compound concentration 1 uM, replicate 1
[10] = 48 h, 1 µM, compound concentration 1 uM, replicate 2
[11] = 48 h, 10 µM, compound concentration 10 uM, replicate 1
[12] = 48 h, 10 µM, compound concentration 10 uM, replicate 2

## Cc1cc(-c2ccc3c(c2)CC[C@H]3N2CC3(CCN(C(=O)Cc4cn5cc(C)sc5n4)CC3)C2)ncn1 [PF-5190457]
[1]
  Population Apoptotic (%): 36%
  Population Fragmented Nuclei (%): 5%
  Population Healthy Nuclei (%): 83%
  Population Hoechst High Intensity Objects (%): 5%
  Population Membrane Permeable-Phenotype (%): 0%
  Population Mitochondria Different-Phenotype (%): 40%
  Population Mitotic Cells (%): 63%
  Population Normal (%): 94%
  Population Pyknosed Nuclei (%): 11%
  Population Tubulin-Different-Phenotype (%): 25%
  Total Cell Count: 418
[2]
  Population Apoptotic (%): 47%
  Population Fragmented Nuclei (%): 8%
  Population Healthy Nuclei (%): 72%
  Population Hoechst High Intensity Objects (%): 10%
  Population Mitochondria Different-Phenotype (%): 53%
  Population Mitotic Cells (%): 52%
  Population Normal (%): 89%
  Population Pyknosed Nuclei (%): 19%
  Population Tubulin-Different-Phenotype (%): 22%
  Total Cell Count: 258
[3]
  Population Apoptotic (%): 40%
  Population Fragmented Nuclei (%): 9%
  Population Healthy Nuclei (%): 75%
  Population Hoechst High Intensity Objects (%): 11%
  Population Membrane Permeable-Phenotype (%): 0%
  Population Mitochondria Different-Phenotype (%): 53%
  Population Mitotic Cells (%): 60%
  Population Normal (%): 88%
  Population Pyknosed Nuclei (%): 14%
  Population Tubulin-Different-Phenotype (%): 37%
  Total Cell Count: 455
[4]
  Population Apoptotic (%): 54%
  Population Fragmented Nuclei (%): 3%
  Population Healthy Nuclei (%): 80%
  Population Hoechst High Intensity Objects (%): 8%
  Population Mitochondria Different-Phenotype (%): 70%
  Population Mitotic Cells (%): 45%
  Population Normal (%): 91%
  Population Pyknosed Nuclei (%): 16%
  Population Tubulin-Different-Phenotype (%): 40%
  Total Cell Count: 322
[5]
  Population Apoptotic (%): 21%
  Population Fragmented Nuclei (%): 8%
  Population Healthy Nuclei (%): 77%
  Population Hoechst High Intensity Objects (%): 2%
  Population Membrane Permeable-Phenotype (%): 0%
  Population Mitochondria Different-Phenotype (%): 24%
  Population Mitotic Cells (%): 78%
  Population Normal (%): 97%
  Population Pyknosed Nuclei (%): 13%
  Population Tubulin-Different-Phenotype (%): 16%
  Total Cell Count: 549
[6]
  Population Apoptotic (%): 45%
  Population Fragmented Nuclei (%): 11%
  Population Healthy Nuclei (%): 78%
  Population Hoechst High Intensity Objects (%): 7%
  Population Membrane Permeable-Phenotype (%): 1%
  Population Mitochondria Different-Phenotype (%): 35%
  Population Mitotic Cells (%): 54%
  Population Normal (%): 92%
  Population Pyknosed Nuclei (%): 9%
  Population Tubulin-Different-Phenotype (%): 11%
  Total Cell Count: 352
[7]
  Population Apoptotic (%): 25%
  Population Fragmented Nuclei (%): 10%
  Population Healthy Nuclei (%): 75%
  Population Hoechst High Intensity Objects (%): 5%
  Population Membrane Permeable-Phenotype (%): 1%
  Population Mitochondria Different-Phenotype (%): 28%
  Population Mitotic Cells (%): 74%
  Population Normal (%): 94%
  Population Pyknosed Nuclei (%): 14%
  Population Tubulin-Different-Phenotype (%): 30%
  Total Cell Count: 638
[8]
  Population Apoptotic (%): 36%
  Population Fragmented Nuclei (%): 5%
  Population Healthy Nuclei (%): 81%
  Population Hoechst High Intensity Objects (%): 6%
  Population Membrane Permeable-Phenotype (%): 0%
  Population Mitochondria Different-Phenotype (%): 51%
  Population Mitotic Cells (%): 63%
  Population Normal (%): 93%
  Population Pyknosed Nuclei (%): 13%
  Population Tubulin-Different-Phenotype (%): 23%
  Total Cell Count: 425
[9]
  Population Apoptotic (%): 25%
  Population Fragmented Nuclei (%): 14%
  Population Healthy Nuclei (%): 79%
  Population Hoechst High Intensity Objects (%): 1%
  Population Membrane Permeable-Phenotype (%): 1%
  Population Mitochondria Different-Phenotype (%): 18%
  Population Mitotic Cells (%): 74%
  Population Normal (%): 98%
  Population Pyknosed Nuclei (%): 5%
  Population Tubulin-Different-Phenotype (%): 9%
  Total Cell Count: 873
[10]
  Population Apoptotic (%): 39%
  Population Fragmented Nuclei (%): 12%
  Population Healthy Nuclei (%): 80%
  Population Hoechst High Intensity Objects (%): 3%
  Population Mitochondria Different-Phenotype (%): 21%
  Population Mitotic Cells (%): 60%
  Population Normal (%): 96%
  Population Pyknosed Nuclei (%): 6%
  Population Tubulin-Different-Phenotype (%): 10%
  Total Cell Count: 531
[11]
  Population Apoptotic (%): 24%
  Population Fragmented Nuclei (%): 14%
  Population Healthy Nuclei (%): 77%
  Population Hoechst High Intensity Objects (%): 2%
  Population Membrane Permeable-Phenotype (%): 0%
  Population Mitochondria Different-Phenotype (%): 27%
  Population Mitotic Cells (%): 76%
  Population Normal (%): 97%
  Population Pyknosed Nuclei (%): 8%
  Population Tubulin-Different-Phenotype (%): 20%
  Total Cell Count: 927
[12]
  Population Apoptotic (%): 46%
  Population Fragmented Nuclei (%): 13%
  Population Healthy Nuclei (%): 78%
  Population Hoechst High Intensity Objects (%): 4%
  Population Mitochondria Different-Phenotype (%): 32%
  Population Mitotic Cells (%): 53%
  Population Normal (%): 95%
  Total Cell Count: 520

Source: ChEMBL document CHEMBL5058577, “EUbOPEN Chemogenomics Library 2 (Multiplex)” (2022)
